Laboratory results reported in ChEMBL document CHEMBL1137677, “Synthesis, pharmacological screening, quantum chemical and in vitro permeability studies of N-Mannich bases of benzimidazoles through bovine cornea” (Eur J Med Chem, 2009).

Columns and labels:
[1] = Apparent permeability across bovine cornea assessed as lag time of permeation by UV-visible spectrophotometer; type: ADME, tissue-based, Bos taurus; settings: cattle
Outline: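 Fresh bovine cornea, taken within 1 h of sacrifice with lens and iris removed, was mounted in a side-by-side perfusion cell. Donor held 7 mL of drug in 0.01 M methanolic phosphate buffer, pH 7. Receptor was sampled 1 mL every 15 min for 3 h and replaced with buffer pre-equilibrated at 37 °C. Drug was quantified by UV-vis absorbance. Lag time is the time to reach a steady concentration gradient across the membrane.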

[2] = Acute toxicity in po dosed Wistar albino mouse assessed as mortality after 24 hrs by Karber's arithmetical method; type: organism-based; settings: in vivo
Outline: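 Wistar albino mice of either sex, six per group; compounds given orally by gavage as suspension in 1% carboxymethyl cellulose at 100, 200, 400, 800 or 1000 mg/kg. Mortality recorded over 24 h; LD50 calculated by Karber's arithmetical method.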

Mus musculus [3] = experiment: Analgesic activity in Wistar albino mouse assessed as protection against acetic acid-induced writhing at 20 mg/kg, po administered 30 mins prior to acetic acid challenge measured after 30 mins; type: functional
Outline: (§1)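 Wistar albino mice of either sex were dosed orally by gavage with a suspension in 1% carboxymethyl cellulose, 30 min before the writhing agent (0.6% v/v aqueous acetic acid, 1 mL/100 g). Writhings were counted over 30 min and expressed as percentage protection. Significance was tested by Student's t-test.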

Mus musculus [4] = experiment: Analgesic activity in Wistar albino mouse assessed as protection against acetic acid-induced writhing at 40 mg/kg, po administered 30 mins prior to acetic acid challenge measured after 30 mins; type: functional; outline: as §1
Rattus norvegicus [5] = experiment: Antiinflammatory activity in Wistar albino rat assessed as reduction in formalin-induced paw edema volume at 40 mg/kg, po administered 30 mins prior to formalin challenge measured after 30 mins by plethysmography; type: functional; design: scale not given: the % may be the effect or the level left
Outline: (§2)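 Wistar albino rats received the compound orally as a suspension in 1% carboxymethyl cellulose, 30 min before subplantar formalin (0.1 mL of 1% w/v). Paw volume was read by plethysmography at 30, 60, 90 and 120 min after formalin and expressed as % reduction of edema. Significance was tested by Student's t-test.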

Rattus norvegicus [6] = experiment: Antiinflammatory activity in Wistar albino rat assessed as reduction in formalin-induced paw edema volume at 40 mg/kg, po administered 30 mins prior to formalin challenge measured after 60 mins by plethysmography; type: functional; design: scale not given: the % may be the effect or the level left; outline: as §2
Rattus norvegicus [7] = experiment: Antiinflammatory activity in Wistar albino rat assessed as reduction in formalin-induced paw edema volume at 40 mg/kg, po administered 30 mins prior to formalin challenge measured after 90 mins by plethysmography; type: functional; design: scale not given: the % may be the effect or the level left; outline: as §2
Rattus norvegicus [8] = experiment: Antiinflammatory activity in Wistar albino rat assessed as reduction in formalin-induced paw edema volume at 40 mg/kg, po administered 30 mins prior to formalin challenge measured after 120 mins by plethysmography; type: functional; design: scale not given: the % may be the effect or the level left; outline: as §2
Mus musculus [9] = experiment: Analgesic activity in Wistar albino mouse assessed as protection against acetic acid-induced writhing at 100 mg/kg, po administered 30 mins prior to acetic acid challenge measured after 30 mins; type: functional; outline: as §1
Mus musculus [10] = experiment: Analgesic activity in Wistar albino mouse assessed as protection against acetic acid-induced writhing at 200 mg/kg, po administered 30 mins prior to acetic acid challenge measured after 30 mins; type: functional; outline: as §1
Rattus norvegicus [11] = experiment: Antiinflammatory activity in Wistar albino rat assessed as reduction in formalin-induced paw edema volume at 200 mg/kg, po administered 30 mins prior to formalin challenge measured after 30 mins by plethysmography; type: functional; design: scale not given: the % may be the effect or the level left; outline: as §2
Rattus norvegicus [12] = experiment: Antiinflammatory activity in Wistar albino rat assessed as reduction in formalin-induced paw edema volume at 200 mg/kg, po administered 30 mins prior to formalin challenge measured after 60 mins by plethysmography; type: functional; design: scale not given: the % may be the effect or the level left; outline: as §2
Rattus norvegicus [13] = experiment: Antiinflammatory activity in Wistar albino rat assessed as reduction in formalin-induced paw edema volume at 200 mg/kg, po administered 30 mins prior to formalin challenge measured after 90 mins by plethysmography; type: functional; design: scale not given: the % may be the effect or the level left; outline: as §2
Rattus norvegicus [14] = experiment: Antiinflammatory activity in Wistar albino rat assessed as reduction in formalin-induced paw edema volume at 200 mg/kg, po administered 30 mins prior to formalin challenge measured after 120 mins by plethysmography; type: functional; design: scale not given: the % may be the effect or the level left; outline: as §2
Rattus norvegicus [15] = experiment: Antiinflammatory activity in Wistar albino rat assessed as reduction in formalin-induced paw edema volume at 50 mg/kg, po administered 30 mins prior to formalin challenge measured after 30 mins by plethysmography; type: functional; design: scale not given: the % may be the effect or the level left
Outline: (§3)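 Standard-drug arm, given orally to Wistar albino rats 30 min before subplantar formalin (0.1 mL of 1% w/v). Paw volumes were measured by plethysmography at 30, 60, 90 and 120 min post-formalin and expressed as % reduction of edema.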

Rattus norvegicus [16] = experiment: Antiinflammatory activity in Wistar albino rat assessed as reduction in formalin-induced paw edema volume at 50 mg/kg, po administered 30 mins prior to formalin challenge measured after 60 mins by plethysmography; type: functional; design: scale not given: the % may be the effect or the level left; outline: as §3
Rattus norvegicus [17] = experiment: Antiinflammatory activity in Wistar albino rat assessed as reduction in formalin-induced paw edema volume at 50 mg/kg, po administered 30 mins prior to formalin challenge measured after 90 mins by plethysmography; type: functional; design: scale not given: the % may be the effect or the level left; outline: as §3
Rattus norvegicus [18] = experiment: Antiinflammatory activity in Wistar albino rat assessed as reduction in formalin-induced paw edema volume at 50 mg/kg, po administered 30 mins prior to formalin challenge measured after 120 mins by plethysmography; type: functional; design: scale not given: the % may be the effect or the level left; outline: as §3

`Cc1nc2ccccc2[nH]1` showed a Tlag [1] of 11.68 min.
`C(=C\c1nc2ccccc2[nH]1)/c1ccccc1` showed a Tlag [1] of 9.57 min.
`C(=C\c1nc2ccccc2n1CN1CCCCC1)/c1ccccc1` showed an LD50 at 24 h [2] of 180 mg/kg, an Activity (Mus musculus [3]) of 29.56% and an Activity (Mus musculus [4]) of 43.8%. For the same compound, the Activity (Rattus norvegicus [5]) was 48%, the Activity (Rattus norvegicus [6]) was 56% and the Activity (Rattus norvegicus [7]) was 59%. It also gave an Activity (Rattus norvegicus [8]) of 62% and a Tlag [1] of 4.51 min.
`CN(C)Cn1cnc2ccccc21` gave an LD50 at 24 h [2] greater than 1000 mg/kg, an Activity (Mus musculus [9]) of 25.87% and an Activity (Mus musculus [10]) of 31.4%. The Activity (Rattus norvegicus [11]) was 48%, the Activity (Rattus norvegicus [12]) was 51% and the Activity (Rattus norvegicus [13]) was 64%. For the same compound, the Activity (Rattus norvegicus [14]) was 53% and the Tlag [1] was 15.31 min.
`CCN(CC)Cn1c(/C=C/c2ccccc2)nc2ccccc21` gave an LD50 at 24 h [2] of 175 mg/kg, an Activity (Mus musculus [3]) of 32.2% and an Activity (Mus musculus [4]) of 47.49%. For the same compound, the Activity (Rattus norvegicus [5]) was 20%, the Activity (Rattus norvegicus [6]) was 50% and the Activity (Rattus norvegicus [7]) was 51%. It also gave an Activity (Rattus norvegicus [8]) of 56% and a Tlag [1] of 4.9 min.
In the case of `CCN(CC)Cn1cnc2ccccc21`, the LD50 at 24 h [2] is reported as greater than 1000 mg/kg, the Activity (Mus musculus [9]) is reported as 11.35% and the Activity (Mus musculus [10]) is reported as 43.8%. The Activity (Rattus norvegicus [11]) was 28%, the Activity (Rattus norvegicus [12]) was 59% and the Activity (Rattus norvegicus [13]) was 63%. The Activity (Rattus norvegicus [14]) was 61% and the Tlag [1] was 16.79 min.
Compound `C(=C\c1nc2ccccc2n1CN1CCOCC1)/c1ccccc1` has an LD50 at 24 h [2] of 200 mg/kg, an Activity (Mus musculus [3]) of 20.58% and an Activity (Mus musculus [4]) of 27.45%. The Activity (Rattus norvegicus [5]) was 52%, the Activity (Rattus norvegicus [6]) was 59% and the Activity (Rattus norvegicus [7]) was 74%. For the same compound, the Activity (Rattus norvegicus [8]) was 70% and the Tlag [1] was 7.33 min.
Compound `CC(=O)Nc1ccc(O)cc1` [ACETAMINOPHEN] has an Activity (Mus musculus [9]) of 47.76% and a Tlag [1] of 1.55 min.
`c1ccc2[nH]cnc2c1` [BENZIMIDAZOLE] showed a Tlag [1] of 18.81 min.
With `O=C(O)Cc1ccccc1Nc1c(Cl)cccc1Cl` [DICLOFENAC] the Activity (Rattus norvegicus [15]) was 48%, the Activity (Rattus norvegicus [16]) was 65% and the Activity (Rattus norvegicus [17]) was 64%. For the same compound, the Activity (Rattus norvegicus [18]) was 65% and the Tlag [1] was 3.36 min.
